Data as given in ChEMBL document CHEMBL4680069, “Itaconate is a covalent inhibitor of the Mycobacterium tuberculosis isocitrate lyase” (RSC Med Chem, 2021).
The source made the active and inactive calls. The rule behind the calls is not given here.

Key:
[1] = Covalent inhibition of wild type N-terminal polyhis-tagged TEV protease cleavage site fused Mycobacterium tuberculosis ICL1 expressed in Escherichia coli BL21 (DE3) using DL-isocitrate as substrate measured after 1 hr by UV-Vis spectrophotometric analysis
Procedure, shortened: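 Recombinant ICL1 at 20 nM with 1 mM DL-isocitrate and 1 mM MgCl2 in 50 mM Tris pH 7.5. Includes 10 mM phenylhydrazine-HCl to trap product. Inhibitor tested at varying concentrations to give IC50. Four separate measurements; errors are standard deviations.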

[2] = test system: Mycobacterium tuberculosis; assay: (§1) Binding affinity to wild type N-terminal polyhis-tagged TEV protease cleavage site fused Mycobacterium tuberculosis ICL1 expressed in Escherichia coli BL21 (DE3) assessed as covalent adduct formation at 1 mM measured after 5 hrs in presence of Mg2+ by LC-MS/MS analysis relative to control
[3] = test system: Mycobacterium tuberculosis; assay: Binding affinity to wild type N-terminal polyhis-tagged TEV protease cleavage site fused Mycobacterium tuberculosis ICL1 expressed in Escherichia coli BL21 (DE3) assessed as compound-protein covalent adduct formation by measuring molecular mass at 1 mM after 12 hrs in presence of MgCl2 by LC-MS analysis
[4] = test system: Mycobacterium tuberculosis; assay: Binding affinity to wild type N-terminal polyhis-tagged TEV protease cleavage site fused Mycobacterium tuberculosis ICL1 expressed in Escherichia coli BL21 (DE3) assessed as covalent adduct formation at 1 mM measured after 75 mins in presence of Mg2+ by LC-MS/MS analysis relative to control
[5] = Binding affinity to wild type N-terminal polyhis-tagged TEV protease cleavage site fused Mycobacterium tuberculosis ICL1 expressed in Escherichia coli BL21 (DE3) in presence of MgCl2 by NMR binding analysis
[6] = test system: Mycobacterium tuberculosis; assay: Binding affinity to wild type N-terminal polyhis-tagged TEV protease cleavage site fused Mycobacterium tuberculosis ICL1 expressed in Escherichia coli BL21 (DE3) assessed as covalent adduct formation in presence of glyoxylate by NMR binding analysis
[7] = test system: Mycobacterium tuberculosis; assay: as §1, with “1 min” for “5 hrs”, “Mg2+ and glyoxylate” for “Mg2+”
[8] = test system: Mycobacterium tuberculosis; assay: Binding affinity to wild type N-terminal polyhis-tagged TEV protease cleavage site fused Mycobacterium tuberculosis ICL1 expressed in Escherichia coli BL21 (DE3) assessed as compound-protein covalent adduct formation at 1 mM in absence of Mg2+ by LC-MS analysis
[9] = test system: Mycobacterium tuberculosis; assay: Binding affinity to wild type N-terminal polyhis-tagged TEV protease cleavage site fused Mycobacterium tuberculosis ICL1 (Ala170-Lys197) expressed in Escherichia coli BL21 (DE3) assessed as covalent adduct formation at 1 mM incubated overnight in presence of Mg2+ followed by trypsin protease digestion by tandem mass spectrometry analysis; details: time 12.0 hrs
[10] = Binding affinity to wild type N-terminal polyhis-tagged TEV protease cleavage site fused Mycobacterium tuberculosis ICL1 expressed in Escherichia coli BL21 (DE3) in presence of glyoxylate by NMR binding analysis
[11] = Binding affinity to wild type N-terminal polyhis-tagged TEV protease cleavage site fused Mycobacterium tuberculosis ICL1 expressed in Escherichia coli BL21 (DE3) in presence of Mg2+ and glyoxylate by NMR binding analysis
[12] = Binding affinity to wild type N-terminal polyhis-tagged TEV protease cleavage site fused Mycobacterium tuberculosis ICL1 expressed in Escherichia coli BL21 (DE3) in absence of Mg2+ by NMR binding analysis
[13] = test system: Mycobacterium tuberculosis; assay: Binding affinity to recombinant Mycobacterium tuberculosis CDC1551 ICL2 (Cys215-Arg233) expressed in Escherichia coli BL21 (DE3) LOBSTR assessed as covalent adduct formation at 1 mM incubated overnight in presence of Mg2+ followed by trypsin protease digestion by tandem mass spectrometry analysis; details: time 12.0 hrs

SMILES: O=C(O)C/C(=C\c1ccccc1)C(=O)O
- IC50 [1]: 2600 µM

SMILES: O=C(O)/C=C(/CC(=O)O)C(=O)O
- IC50 [1]: 5200 µM

SMILES: C=C(CC(=O)OC)C(=O)OC
- IC50 [1]: > 10000 µM

SMILES: C/C=C(\CC(=O)OC)C(=O)OC
- IC50 [1]: > 10000 µM

SMILES: C/C=C(\CC(=O)O)C(=O)O
- IC50 [1]: 3100 µM

SMILES: O=C(O)/C=C(\CC(=O)O)C(=O)O [ACONITIC ACID]
- IC50 [1]: 5020 µM

SMILES: C=C(CC(=O)O)C(=O)O [ITACONATE]
- Activity [2]: 100%
- Activity [3]: Active
- Activity [4]: 50%
- Kd [5]: 112 µM
- Activity [6]: inactive
- Activity [7]: 100%
- Activity [8]: inactive
- Activity [9]: Active
- Kd [10]: > 500 µM
- Kd [11]: 123 µM
- Kd [12]: > 500 µM
- IC50 [1]: 420 µM
- Activity [13]: Active
